Assay results reported in ChEMBL document CHEMBL1139305, “Design, synthesis and pharmacological screening of novel antihypertensive agents using hybrid approach” (Bioorg Med Chem, 2009).
In brackets after ≈: the same amount, converted by molar mass. Activity calls are given as the source filed them. No cut-off for these calls is given here.

Legend:
[1] = test system: Rattus norvegicus; assay: Effect on heart rate in anesthetized Wistar rat assessed as number of beats per minutes at 40 mg/kg, ip after 15 mins by electrocardiography; type: functional; conditions: route intraperitoneal
How it was run: (§1)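 Wistar rats (250–300 g) anaesthetised with thiopental 60 mg/kg ip, then given compound ip at 40 mg/kg in 0.5% aqueous methyl cellulose. ECG recorded by transducer, with heart rate (beats/min) and P–Q, QRS and Q–T intervals (ms) taken at 0, 15, 30, 45 and 60 min after dosing.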

[2] = test system: Rattus norvegicus; assay: Effect on heart rate in anesthetized Wistar rat assessed as number of beats per minutes at 40 mg/kg, ip after 30 mins by electrocardiography; type: functional; conditions: route intraperitoneal; how it was run: as §1
[3] = test system: Rattus norvegicus; assay: Effect on heart rate in anesthetized Wistar rat assessed as number of beats per minutes at 40 mg/kg, ip after 45 mins by electrocardiography; type: functional; conditions: route intraperitoneal; how it was run: as §1
[4] = test system: Rattus norvegicus; assay: Effect on heart rate in anesthetized Wistar rat assessed as number of beats per minutes at 40 mg/kg, ip after 60 mins by electrocardiography; type: functional; conditions: route intraperitoneal; how it was run: as §1
[5] = test system: Rattus norvegicus; assay: Effect on heart rate in anesthetized Wistar rat assessed as number of P-Q-intervals at 40 mg/kg, ip after 15 mins by electrocardiography; type: functional; conditions: route intraperitoneal; how it was run: as §1
[6] = test system: Rattus norvegicus; assay: Effect on heart rate in anesthetized Wistar rat assessed as number of P-Q-intervals at 40 mg/kg, ip after 30 mins by electrocardiography; type: functional; conditions: route intraperitoneal; how it was run: as §1
[7] = test system: Rattus norvegicus; assay: Effect on heart rate in anesthetized Wistar rat assessed as number of P-Q-intervals at 40 mg/kg, ip after 45 mins by electrocardiography; type: functional; conditions: route intraperitoneal; how it was run: as §1
[8] = test system: Rattus norvegicus; assay: Effect on heart rate in anesthetized Wistar rat assessed as number of P-Q-intervals at 40 mg/kg, ip after 60 mins by electrocardiography; type: functional; conditions: route intraperitoneal; how it was run: as §1
[9] = test system: Rattus norvegicus; assay: Effect on heart rate in anesthetized Wistar rat assessed as number of QRS complex at 40 mg/kg, ip after 15 mins by electrocardiography; type: functional; conditions: route intraperitoneal; how it was run: as §1
[10] = test system: Rattus norvegicus; assay: Effect on heart rate in anesthetized Wistar rat assessed as number of QRS complex at 40 mg/kg, ip after 30 mins by electrocardiography; type: functional; conditions: route intraperitoneal; how it was run: as §1
[11] = test system: Rattus norvegicus; assay: Effect on heart rate in anesthetized Wistar rat assessed as number of QRS complex at 40 mg/kg, ip after 45 mins by electrocardiography; type: functional; conditions: route intraperitoneal; how it was run: as §1
[12] = test system: Rattus norvegicus; assay: Effect on heart rate in anesthetized Wistar rat assessed as number of QRS complex at 40 mg/kg, ip after 60 mins by electrocardiography; type: functional; conditions: route intraperitoneal; how it was run: as §1
[13] = test system: Rattus norvegicus; assay: Effect on heart rate in anesthetized Wistar rat assessed as number of Q-T-intervals at 40 mg/kg, ip after 15 mins by electrocardiography; type: functional; conditions: route intraperitoneal; how it was run: as §1
[14] = test system: Rattus norvegicus; assay: Effect on heart rate in anesthetized Wistar rat assessed as number of Q-T-intervals at 40 mg/kg, ip after 30 mins by electrocardiography; type: functional; conditions: route intraperitoneal; how it was run: as §1
[15] = test system: Rattus norvegicus; assay: Effect on heart rate in anesthetized Wistar rat assessed as number of Q-T-intervals at 40 mg/kg, ip after 45 mins by electrocardiography; type: functional; conditions: route intraperitoneal; how it was run: as §1
[16] = test system: Rattus norvegicus; assay: Effect on heart rate in anesthetized Wistar rat assessed as number of Q-T-intervals at 40 mg/kg, ip after 60 mins by electrocardiography; type: functional; conditions: route intraperitoneal; how it was run: as §1
[17] = test system: Rattus norvegicus; assay: Cardiovascular effect in anaesthetized Wistar rat assessed as mean arterial pressure at 40 mg/kg, ip after 15 mins; type: functional, Artery; conditions: route intraperitoneal
How it was run: (§2)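 Adult normotensive Wistar rats (250–300 g) under thiopental (60 mg/kg ip). Right carotid artery cannulated with a heparinised catheter (20 IU/mL in saline, flushed every 30 min) connected to a pressure transducer. Measurement began one hour after surgery. Compound given ip at 40 mg/kg in 0.5% methyl cellulose, with mean arterial pressure read at 0, 15, 30, 45 and 60 min.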

[18] = test system: Rattus norvegicus; assay: Cardiovascular effect in anaesthetized Wistar rat assessed as mean arterial pressure at 40 mg/kg, ip after 30 mins; type: functional, Artery; conditions: route intraperitoneal; how it was run: as §2
[19] = test system: Rattus norvegicus; assay: Cardiovascular effect in anaesthetized Wistar rat assessed as mean arterial pressure at 40 mg/kg, ip after 45 mins; type: functional, Artery; conditions: route intraperitoneal; how it was run: as §2
[20] = test system: Rattus norvegicus; assay: Cardiovascular effect in anaesthetized Wistar rat assessed as mean arterial pressure at 40 mg/kg, ip after 60 mins; type: functional, Artery; conditions: route intraperitoneal; how it was run: as §2
[21] = test system: Rattus norvegicus; assay: Antiarrhythmic activity in anaesthetized Wistar rat assessed as decrease in BaCl2-induced cardiac rhythm disturbance at 40 mg/kg, ip 60 mins before arrhythmogen challenge; type: functional, organism-based; parameters: dose 40 mg/kg; conditions: Heart
How it was run: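 Rats (thiopental 60 mg/kg ip anaesthesia) given test compound ip at 40 mg/kg, suspended in 0.5% aqueous methyl cellulose, 60 min before iv barium chloride (32 mg/kg) to evoke arrhythmia. Scored by reduction of rhythm disturbances (premature ventricular beats, ventricular tachycardia, fibrillation) and mortality.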

[22] = test system: Rattus norvegicus; assay: Vasorelaxation activity […] assessed as inhibition of norepinephrine-induced contraction of aorta ring at 0.1 mg/ml; type: functional
How it was run: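 Isolated Wistar rat aorta rings in physiological salt solution at 37 °C, gassed 95% O2/5% CO2, isometric tension, 60 min equilibration. After contraction plateau, test compound (0.1 mg/mL) added cumulatively; EC50 (g/mL) derived from cumulative concentration–response curves against norepinephrine.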

[23] = organism: Rattus norvegicus; assay: NO release in Wistar rat by Griess reagent assay in presence of L-cysteine relative to control

SMILES | Activity [1] | Activity [2] | Activity [3] | Activity [4] | Activity [5] | Activity [6] | Activity [7] | Activity [8] | Activity [9] | Activity [10] | Activity [11] | Activity [12] | Activity [13] | Activity [14] | Activity [15] | Activity [16] | Activity [17] [mmHg] | Activity [18] [mmHg] | Activity [19] [mmHg] | Activity [20] [mmHg] | further results
O=C(CO[N+](=O)[O-])NNC(=O)c1ccc(NCC(O)CN2C(=O)/C(=C/c3cccc([N+](=O)[O-])c3)S/C2=N/c2ccccc2)cc1 (stereo not drawn) | 318.61 | 295.46 | 302.16 | 315.86 | 57 | 57.8 | 56.2 | 55.6 | 21.4 | 22.4 | 21.8 | 20.4 | 71.4 | 72.4 | 71.8 | 70.4 | 87.32 | 85.08 | 85.87 | 90.29 | Activity [21]: inactive; EC50 [22]: 141 µg/mL (≈ 222 µM); % NO release [23]: 0.21%
Cc1ccc(/C=C2\S/C(=N/c3ccccc3)N(CC(O)CNc3ccc(C(=O)NNC(=O)CO[N+](=O)[O-])cc3)C2=O)cc1 (stereo not drawn) | 303.44 | 291.92 | 279.98 | 297.59 | 49.6 | 51.2 | 52 | 50.2 | 23.2 | 23.6 | 24 | 22.8 | 72.8 | 73.4 | 74.8 | 72.2 | 91.1 | 79.16 | 72.21 | 88.93 | EC50 [22]: 28.2 µg/mL (≈ 46.6 µM); % NO release [23]: 0.27%
O=C(CO[N+](=O)[O-])NNC(=O)c1ccc(NCC(O)CN2C(=O)/C(=C/c3ccccc3O)S/C2=N/c2ccccc2)cc1 (stereo not drawn) | 298.24 | 291.85 | 279.28 | 294.57 | 51.4 | 54.2 | 54.6 | 52.8 | 21.2 | 22.4 | 23.4 | 20.8 | 73.2 | 74.4 | 75.4 | 72.8 | 82.91 | 72.44 | 64.32 | 76.24 | Activity [21]: Active; EC50 [22]: 45.7 µg/mL (≈ 75.4 µM); % NO release [23]: 0.29%
CC(C)NCC(O)COc1ccc(CC(N)=O)cc1 (stereo not drawn) [ATENOLOL] |  |  |  |  |  |  |  |  |  |  |  |  |  |  |  |  | 79.01 | 63.44 | 65.24 | 69.93 | 
COc1cc(/C=C2\S/C(=N/c3ccccc3)N(CC(O)CNc3ccc(C(=O)NNC(=O)CO[N+](=O)[O-])cc3)C2=O)cc(OC)c1OC (stereo not drawn) | 301.97 | 293.35 | 277.12 | 291.2 | 55 | 56.2 | 57.6 | 54.8 | 21.2 | 22 | 23.2 | 22.8 | 79.6 | 80.8 | 82.2 | 83.8 | 82.81 | 73.93 | 62.69 | 81.25 | EC50 [22]: 60.3 µg/mL (≈ 88.5 µM); % NO release [23]: 0.32%
O=C(CO[N+](=O)[O-])NNC(=O)c1ccc(NCC(O)CN2C(=O)/C(=C/C=C/c3ccccc3)S/C2=N/c2ccccc2)cc1 (stereo not drawn) | 307.46 | 295.42 | 302.23 | 308.77 | 52.4 | 53.6 | 53.6 | 52.4 | 21 | 22.4 | 21.4 | 20.4 | 74.6 | 75.8 | 74.8 | 73.4 | 84.86 | 77.54 | 80.16 | 90.58 | EC50 [22]: 34.7 µg/mL (≈ 56.2 µM); % NO release [23]: 0.24%
O=C(CO[N+](=O)[O-])NNC(=O)c1ccc(NCC(O)CN2C(=O)/C(=C/c3ccc(F)cc3)S/C2=N/c2ccccc2)cc1 (stereo not drawn) | 300.28 | 289.83 | 294.11 | 300.39 | 51.7 | 52.2 | 52.4 | 52.2 | 22.8 | 23.6 | 23.2 | 22 | 67.8 | 68.6 | 68.2 | 66.4 | 84.89 | 78.92 | 80.53 | 85.23 | EC50 [22]: 49 µg/mL (≈ 80.5 µM); % NO release [23]: 0.23%
